# Results pooled from the literature.
# Each line is one published result; the experiments were not run side by side.
# CA9: Carbonic anhydrase 9 (CA9, Homo sapiens, UniProt Q16790)
# PADI4: Protein-arginine deiminase type-4 (PADI4, Homo sapiens, UniProt Q9UM07)
Structure (SMILES),target,test,setting,endpoint,result
O=C(OCc1cn(-c2ccc(Cl)cc2)nn1)c1ccc(=O)oc1,CA9,"enzyme activity, inhibitor, stopped-flow",,Ki,21.9 µM
N#CSCCCCOc1ccc2c(-c3ccccc3)cc(=O)oc2c1,CA9,"enzyme activity, inhibitor, stopped-flow",,Ki,0.258 µM
N=C(CCl)NCCC[C@H](NC(=O)c1ccc2cc(-c3ccc4nncn4c3)ccc2c1)C(=O)NCc1ccccc1,PADI4,"enzyme activity, inhibitor, fluorescence",with preincubation,IC50,0.488 µM
Cc1cc(=O)oc2cc(OCCCCSC#N)ccc12,CA9,"enzyme activity, inhibitor, stopped-flow",,Ki,0.0403 µM
CN(C)c1ccc2cc(C(=O)N[C@@H](CCCN=C(N)CCl)C(=O)NCc3ccccc3)ccc2c1,PADI4,"enzyme activity, inhibitor, fluorescence",with preincubation,IC50,2.86 µM
Cc1ccc(-n2cc(COC(=O)c3ccc(=O)oc3)nn2)cc1,CA9,"enzyme activity, inhibitor, stopped-flow",,Ki,9.8 µM
N=C(CCl)NCCC[C@H](NC(=O)c1cnc2cc(Br)ccc2c1)C(=O)NCc1ccccc1,PADI4,"enzyme activity, inhibitor, fluorescence",with preincubation,IC50,0.409 µM
Cc1ccc(-n2cc(CNC(=O)c3ccc(=O)oc3)nn2)cc1,CA9,"enzyme activity, inhibitor, stopped-flow",,Ki,14.5 µM
Nc1ncnc2c1ncn2[C@@H]1O[C@H](COP(=O)(O)OP(=O)(O)OC[C@H]2OC(O)[C@H](O)[C@@H]2O)[C@@H](O)[C@H]1O (some centres unmarked),"ART1 (Homo sapiens, UniProt P52961)","enzyme activity, inhibitor, fluorescence",,Ki,4900 µM
CC[C@H](C)[C@H](NC(=O)[C@H](CCC(=O)O)NC(=O)[C@H](CO)NC(=O)[C@@H](NC(=O)[C@@H](N)CO)C(C)C)C(=O)N[C@@H](CCC(N)=O)C(=O)N[C@@H](CC(C)C)C(=O)N[C@@H](CCSC)C(=O)N[C@@H](Cc1cnc[nH]1)C(=O)N[C@@H](CC(N)=O)C(=O)N[C@@H](CC(C)C)C(=O)NCC(=O)N[C@@H](CCCCN)C(=O)N[C@@H](Cc1cnc[nH]1)C(=O)N[C@@H](CC(C)C)C(=O)N[C@@H](CC(N)=O)C(=O)N[C@@H](CO)C(=O)N[C@@H](CCSC)C(=O)N[C@@H](CCC(=O)O)C(=O)N[C@@H](CCCNC(=N)N)C(=O)N[C@H](C(=O)N[C@@H](CCC(=O)O)C(=O)N[C@@H](Cc1c[nH]c2ccccc12)C(=O)N[C@@H](CC(C)C)C(=O)N[C@@H](CCCNC(=N)N)C(=O)N[C@@H](CCCCN)C(=O)N[C@@H](CCCCN)C(=O)N[C@@H](CC(C)C)C(=O)N[C@@H](CCC(N)=O)C(=O)N[C@@H](CC(=O)O)C(=O)N[C@H](C(=O)N[C@@H](Cc1cnc[nH]1)C(=O)N[C@@H](CC(N)=O)C(=O)N[C@@H](Cc1ccccc1)C(N)=O)C(C)C)C(C)C,"Albumin (ALB, Bos taurus, UniProt P02769)","binding, BLI",,Kd,1.61 µM
Nc1ncnc2c1ncn2[C@@H]1O[C@H](CO[P@](=O)(O)O[P@](=O)(O)O[P@@](=O)(O)S)[C@@H](O)[C@H]1O,"GUK1 (Homo sapiens, UniProt Q16774)","binding, ITC",,Kd,40 µM
